# High-throughput results: PubChem BioAssay, several laboratories
# An excerpt weighted towards active compounds, which were near 2.8% of everything screened.
# Mcl1-Noxa inh = disrupts binding of human Mcl-1 to Noxa peptide; TR-FRET Mcl-1/Noxa peptide binding, 2 h; inhibition, % at 21.7 µM; Q07820; 1.5% of 220,000 active;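 active = compounds that cut the protein-peptide binding signal by more than 50% relative to plate controls in a single-dose test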;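 also: His-tagged Mcl-1 with rhodamine Noxa BH3 peptide and terbium anti-His antibody; 0% = Mcl-1 plus Noxa peptide wells and 100% = peptide-only wells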
# Target sequence (Q07820 whole entry, looked up): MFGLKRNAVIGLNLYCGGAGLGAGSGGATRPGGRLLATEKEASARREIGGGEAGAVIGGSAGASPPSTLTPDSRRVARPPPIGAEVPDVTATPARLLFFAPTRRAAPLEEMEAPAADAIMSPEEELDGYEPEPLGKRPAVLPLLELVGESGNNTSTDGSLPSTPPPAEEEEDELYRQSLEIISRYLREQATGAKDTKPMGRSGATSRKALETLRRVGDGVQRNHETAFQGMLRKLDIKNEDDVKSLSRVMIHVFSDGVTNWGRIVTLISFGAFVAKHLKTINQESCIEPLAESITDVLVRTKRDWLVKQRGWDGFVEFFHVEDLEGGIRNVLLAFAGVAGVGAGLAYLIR
# Calpain2 inh = inhibitors of pig calpain II. purified calpain II, fluorogenic peptide substrate, 30 min. inhibition, % at 16 µM. 0.37% of 220,000 active;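 active = inhibition above about 50%, limit read from the data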
# Mcl1 Bid PPI = disrupts binding of human Mcl-1 to Bid peptide | Q07820 | TR-FRET Mcl-1/Bid-Dy647 peptide binding, 1536-well | inhibition, % at 21.7 µM | 0.97% of 220,000 active | AID 1021;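 active = compounds that cut the binding signal by more than half at the single screening dose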;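 also: His-tagged Mcl-1 with europium anti-His antibody binding Bid BH3 peptide; 0% = Mcl-1 plus peptide wells and 100% = peptide-only wells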
# Mcl-1 Bim block = human Bim-Mcl-1 interaction inhibition | 0.1% of 190,000 active | Bead-based flow cytometry, Bim peptide-Mcl-1 binding | AID 1009 | Q07820 | inhibition, % at 10 µM; in the data active = inhibition above about 40%;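 also: 0% = no compound tracer wells and 100% = peptide blocker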
# Calb biofilm kill = mixtures killing C. albicans biofilm. 0.02% of 120,000 active. AID 1242. C. albicans biofilm persisters + clotrimazole, fluorescence viability; primary screen in compound mixtures of four per well. inhibition, % at 7.6 µM;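 active = inhibition above 30.3% in the primary screen of four-compound pools, then above 30% when the compound was retested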;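 also: compounds exposed to preformed 24 h biofilms for 48 h; 0% = untreated biofilm control and 100% = clotrimazole plus chlorhexidine kill blank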
#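 System: C. albicans CAF4-2 wild-type biofilms; Medium: RPMI/MOPS medium, pH 7.0; Reagent: Clotrimazole, 50 µg/mL; Times: biofilm formation 24 h, compound exposure 48 h, 37 °C; Detection: 2-h Alamar Blue fluorescence, 535/590 nm excitation/emission; Evaluation: percent inhibition of biofilm viability.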
# Arbovirus anti = arbovirus infection inhibition | inhibition, % at 10 µM | arbovirus infection cell-based antiviral screen | 0.37% of 200,000 active; in the data active = inhibition above about 30%
# Numbers without * were called inactive; . = no result shown.
SMILES,Mcl1-Noxa inh,Calpain2 inh,Mcl1 Bid PPI,Mcl-1 Bim block,Calb biofilm kill,Arbovirus anti
O=[N+]([O-])c1ccc2c(OCc3nnc(-c4ccccc4Br)o3)ncnc2c1,61*,-18,6,.,8,.
COc1ccccc1CNC(=O)Cc1ccc(Br)cc1,19,36,3,-1,9,-13
c1ccc(CNc2nc(NCc3ccccc3)c3ccccc3n2)cc1,60*,-24,24,.,23,.
O=C(NC1(C(F)(F)F)N=C2SCCN2C1=O)c1ccccc1F (stereo not drawn),1,-19,-10,.,20,.
CC(C)C[C@H](NC(=O)c1nc[nH]c1C(=O)N[C@@H](CCCCNC(=O)OC(C)(C)C)C(=O)OC(C)(C)C)C(=O)OC(C)(C)C,-94,48,-58,.,14,.
CCN(CC)c1ccc(/C=N/Nc2cccc(C)c2)c(O)c1,40,20,79*,17,5,-37
Cc1ccc(C(=O)N2CCN(Cc3ccc4c(c3)OCO4)CC2)cc1[N+](=O)[O-],-6,4,-33,0,14,-5
Oc1c(Cl)cc(Cl)cc1Sc1cc(Cl)cc(Cl)c1O,117*,48,99*,1,30,-43
COc1cccc(CN2CCCC(CNC(=O)c3ccc(F)cc3)C2)c1OC (stereo not drawn),4,-1,-10,-3,18,4
S=C(NCc1ccc(Cl)cc1)NC1CCN(Cc2ccccc2)CC1,22,54*,74*,-6,16,-30
Cc1nn(-c2ccccc2)c(Cl)c1C1C(C#N)=C(N)Oc2c1c(C)nn2-c1ccccc1 (stereo not drawn),60*,-31,-26,-2,.,-1
N#Cc1c(NC(=O)c2ccccc2Cl)n(Cc2ccccc2)c2nc3ccccc3nc12,70*,-218,41,2,15,-21
C=CCn1c(O)c(C=Nc2ccc(CN3CCCCC3)cc2)c(=O)[nH]c1=S,-4,-21,-14,.,11,.
CC(C)N1C(=O)/C(=C\c2nc3ccccc3c(=O)[nH]2)c2ccccc21,55*,25,70*,-1,-6,10
COc1ccc(C(=O)Nc2sc3c(c2C#N)CCN(C(C)=O)C3)cc1,10,44,-34,-2,16,-12
Cc1ccc(-n2c(=O)c3ccccc3n(CC(=O)C(C)(C)C)c2=O)cc1,7,3,0,-2,25,-9
Cc1cc(/C=C2\C(=N)N3N=C(C(C)C)SC3=NC2=O)c(C)n1-c1ccccc1,6,-271,-28,0,11,4
O=C(Cn1nc(-c2ccc3c(c2)OCCO3)ccc1=O)Nc1ccc(N2CCOCC2)cc1,20,-20,-19,0,7,7
CN(C)CCCOc1ccc(Cl)cc1Br,30,11,53*,-4,.,-6
CCOC(=O)CN1N=C(/C=C/c2ccc(C(C)C)cc2)CCC1=O,-21,55*,-16,-2,3,2
Cc1cccc(C)c1NC(=O)COC(=O)c1cccnc1,56*,-28,-18,-1,-1,-1
CN(C)S(=O)(=O)c1cccc(-c2nn(-c3ccccc3)cc2/C=C2\SC(=S)NC2=O)c1,108*,21,88*,35,5,-28
C#Cc1ccc(C(=O)Nc2cc(C(N)=O)ccc2N2CCOCC2)cc1,51*,-22,-6,2,.,2
O=C(O)/C(=C\c1cccc([N+](=O)[O-])c1)c1ccc(S(=O)(=O)N2CCCCC2)s1,44,32,4,.,16,.
CN(C)CC(C)(C)CNC(=O)C1CCN(Cc2ccccc2O)CC1,20,-55,58*,0,.,20
SMILES,Mcl1-Noxa inh,Calpain2 inh,Mcl1 Bid PPI,Mcl-1 Bim block,Calb biofilm kill,Arbovirus anti
CCOC(=O)C(C)Sc1ccc2nnc(CCNS(=O)(=O)c3ccccc3)n2n1 (stereo not drawn),9,7,-5,0,10,-1
Cc1cc(C)c(O)c(-c2cc(C(=O)Nc3c(C)n(C)n(-c4ccccc4)c3=O)[nH]n2)c1,16,12,-45,.,20,.
Cc1cc(O)c(C(C)C)cc1N=Nc1ccccc1C(=O)O,19,1,-75,.,8,.
COc1ccc(CN2C(=O)c3cccnc3C2Nc2cc(Cl)c(OC)cc2OC)cc1 (stereo not drawn),39,4,90*,-5,.,-1
Cc1ccc2c(c1)C(=O)c1ccccc1CS2=O (stereo not drawn),13,-6,-9,-5,10,-6
Cc1nn(C)cc1CN(C)Cc1ccc(OCC(O)CN2CCCCC2)cc1 (stereo not drawn),16,13,-29,-6,8,34*
Cc1ccc([N+](=O)[O-])cc1-c1ccc(/C=N/NC(=O)c2cc3c(ccc4ccccc43)o2)o1,6,-249,-13,0,.,-13
COC(=O)c1cc(NC(=S)NCc2ccc(Cl)cc2)cc(C(=O)OC)c1,15,36,97*,-4,4,32*
Cc1ccc2nc(SC(C)C(=O)NC3CCCc4ccccc43)[nH]c2c1 (stereo not drawn),11,9,84*,-4,15,17
O=S(=O)(NCc1ccccc1)c1cccc(S(=O)(=O)N2CCOCC2)c1,-3,19,81*,0,.,2
C=CCNC(=O)c1onc(CSc2ccccc2)c1C(=O)O,34,-22,4,-1,.,12
O=C(Nc1cccc([N+](=O)[O-])c1)c1cccc(C(=O)Nc2cccc([N+](=O)[O-])c2)c1,62*,56*,53*,.,1,.
C/C(=N/NC(=O)c1cc(O)c(O)c(O)c1)c1ccc([N+](=O)[O-])cc1,59*,-20,-50,8,8,7
CCc1cccc(C)c1N1C(=O)CC(C)(C)CC1=O,4,10,-13,.,29,.
Cc1ccccc1C(=O)Nc1ccc(C(=O)N/N=C/c2ccc(F)cc2)cc1,17,39,6,-19,3,-4
COc1ccc(NC(=O)c2cc([N+](=O)[O-])ccc2O)cc1,22,14,-2,1,24,-8
Cc1cccc(N(C)C(=O)C2CCCN2S(=O)(=O)c2cccc3nsnc23)c1 (stereo not drawn),-10,0,-22,.,12,.
Cc1cc(C)n(CCc2nc(-c3ccco3)cs2)n1,53*,-125,-33,-20,.,10
COC(=O)c1c(NC(=O)CN2C(=O)NC3(CCc4ccccc4C3)C2=O)sc2c1CCCCC2 (stereo not drawn),-50,5,4,-1,14,-8
CCN1CCCc2cc(CN(CCN3CCOCC3)C(=O)Nc3ccc(C)c(C)c3)ccc21,-2,-8,-35,-2,.,3
CNCc1ccccc1OCc1ccccc1F,74*,-22,-3,3,2,-10
CCOc1ccc(C2C=C(c3ccc(C)cc3)Nc3nnnn32)cc1 (stereo not drawn),-8,24,-1,-2,.,13
CC(=O)N1CCc2c(sc(NC(=O)c3ccc([N+](=O)[O-])o3)c2C#N)C1,53*,-20,-33,-5,10,-28
O=C(CC1S/C(=N/N=C/c2c[nH]c3ccc(OCc4ccccc4)cc23)NC1=O)Nc1ccccc1 (stereo not drawn),67*,15,58*,-5,17,-1
